Experimental data from ChEMBL document CHEMBL1142997 (J Med Chem, 2007).

molecular target: T1, Hydroxycarboxylic acid receptor 3 (Homo sapiens, UniProt P49019); assay: Activity at GPR109b in CHO cells assessed as inhibition of forskolin-induced cAMP generation; assay type: functional, cell-based
Method in brief: (§1)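 Whole-cell adenylyl cyclase FlashPlate cAMP assay on a stable receptor clone (positive clones picked by anti-HA immunostaining). Each well held 50 000 cells, stimulated with 5 µM forskolin. Normalisation: forskolin-stimulated cAMP set at 100%, cAMP from cells without forskolin at 200%. Potency reported as EC50 with number of determinations (n).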

T1 sequence (P49019 whole entry): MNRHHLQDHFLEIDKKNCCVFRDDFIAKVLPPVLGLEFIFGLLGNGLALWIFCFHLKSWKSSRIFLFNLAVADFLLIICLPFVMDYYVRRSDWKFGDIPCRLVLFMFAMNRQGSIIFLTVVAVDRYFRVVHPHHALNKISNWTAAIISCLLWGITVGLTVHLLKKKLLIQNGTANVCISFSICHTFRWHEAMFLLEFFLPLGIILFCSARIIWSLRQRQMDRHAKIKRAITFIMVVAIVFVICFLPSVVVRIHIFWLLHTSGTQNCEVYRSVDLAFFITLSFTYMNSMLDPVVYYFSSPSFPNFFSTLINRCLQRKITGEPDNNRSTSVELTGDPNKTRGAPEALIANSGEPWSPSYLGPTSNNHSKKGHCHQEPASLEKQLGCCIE

SMILES | EC50
CC1(c2cc(Br)cs2)OC(C(=O)O)=CC1=O (stereo not given) | 4.1 µM (agonist)
Cc1cc(C2(C)OC(C(=O)O)=CC2=O)cs1 (stereo in doubt; (-)-5aj) | 5 µM (agonist)
CC1(c2ccc(F)c(F)c2)OC(C(=O)O)=CC1=O (stereo not given) | 19 µM (agonist)
Cc1ccc(C2(C)OC(C(=O)O)=CC2=O)s1 (stereo not given) | 0.27 µM (agonist)
CC1(c2cc(F)cc(F)c2)OC(C(=O)O)=CC1=O (stereo not given) | 33 µM (agonist)
CC1(c2cccc(Br)c2)OC(C(=O)O)=CC1=O (single isomer, unassigned; (+)) | 14 µM (agonist)
CC1(c2ccc(Cl)s2)OC(C(=O)O)=CC1=O (stereo not given) | 3.7 µM (agonist)
CC1(C2=CCCC2)OC(C(=O)O)=CC1=O (stereo not given) | 5.1 µM (agonist)
CC1(c2csc(Cl)c2)OC(C(=O)O)=CC1=O (stereo in doubt; (-)-5ah) | 16 µM (agonist)
CC1(c2ccc(F)cc2)OC(C(=O)O)=CC1=O (stereo not given) | 9.9 µM (agonist)
CC1(c2ccccc2)OC(C(=O)O)=CC1=O (stereo in doubt; (+)-5a) [ACIFRAN] | 3 µM (agonist)
CC1(c2ccsc2)OC(C(=O)O)=CC1=O (stereo not given) | 4.2 µM (agonist)
CC1(c2csc(Br)c2)OC(C(=O)O)=CC1=O (stereo in doubt; 5ai) | 1.5 µM (agonist)
CCC1(c2ccccc2)OC(C(=O)O)=CC1=O (stereo not given) | 4.8 µM (agonist)
CC1(c2ccccc2)OC(C(=O)O)=CC1=O (stereo in doubt; 5a) [ACIFRAN] | 4.2 µM (agonist)
CC1(c2csc(Br)c2)OC(C(=O)O)=CC1=O (stereo in doubt; (+)-5ai) | 0.37 µM (agonist)
CC1(c2cccc(Cl)c2)OC(C(=O)O)=CC1=O (stereo not given) | 22 µM (agonist)
CC1(c2c(F)cccc2F)OC(C(=O)O)=CC1=O (stereo not given) | 36 µM (agonist)
Cc1cc(C2(C)OC(C(=O)O)=CC2=O)cs1 (single isomer, unassigned; (+)) | 0.18 µM (agonist)
Cc1cc(C2(C)OC(C(=O)O)=CC2=O)cs1 (stereo in doubt; 5aj) | 0.18 µM (agonist)
Cc1csc(C2(C)OC(C(=O)O)=CC2=O)c1 (stereo not given) | 1.8 µM (agonist)
CC1(c2csc(Cl)c2)OC(C(=O)O)=CC1=O (single isomer, unassigned; (+)) | 0.69 µM (agonist)
CC1(c2cccc(C(F)(F)F)c2)OC(C(=O)O)=CC1=O (stereo not given) | 12.6 µM (agonist)
CC1(c2cccc(I)c2)OC(C(=O)O)=CC1=O (stereo not given) | 5.1 µM (agonist)
CC1(c2cccc(Br)c2)OC(C(=O)O)=CC1=O (stereo in doubt; 5u) | 4.9 µM (agonist)
CC1(c2ccc(F)cc2F)OC(C(=O)O)=CC1=O (stereo not given) | 24 µM (agonist)
CC1(c2csc(Cl)c2)OC(C(=O)O)=CC1=O (stereo in doubt; 5ah) | 1.7 µM (agonist)
Cc1sc(C2(C)OC(C(=O)O)=CC2=O)cc1Br (stereo not given) | 10.4 µM (agonist)
CCc1cccc(C2(C)OC(C(=O)O)=CC2=O)c1 (stereo not given) | 6.2 µM (agonist)

organism: Homo sapiens; assay: Selectivity for GPR109a over GPR109b; assay type: functional
Method in brief: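 Whole-cell cAMP (adenylyl cyclase activation) FlashPlate assay on stable clones expressing GPR109a or GPR109b; clones picked by anti-HA immunostaining. Each clone was optimized separately, using 50 000 cells per well and 5 µM forskolin stimulation. Forskolin-stimulated cAMP was set as 100% and unstimulated cAMP as 200%. Agonist EC50 was measured at each receptor.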

SMILES | Selectivity ratio
CC1(c2ccccc2)OC(C(=O)O)=CC1=O (stereo in doubt; 5a) | 3

molecular target: T1, Hydroxycarboxylic acid receptor 3; assay: Activity at GPR109b in CHO cells assessed as inhibition of forskolin-induced cAMP generation upto 100 uM; assay type: functional, cell-based; set-up: scale not given: the % may be the effect or the level left; method in brief: as §1

SMILES | Activity [%]
COc1cccc(C2(C)OC(C(=O)O)=CC2=O)c1 (stereo not given) | < 50
O=C(O)C1=CC(=O)C2(CCc3ccccc32)O1 (stereo not given) | < 50
O=C(O)c1cccnc1 | < 50
CC1(c2ccccc2)OC(C(=O)O)=CC1=O (single isomer, unassigned; (-)) | < 50
CC1(c2cc(Cl)ccc2Cl)OC(C(=O)O)=CC1=O (stereo not given) | < 50
Cc1cccc(C2(C)OC(C(=O)O)=CC2=O)c1 (stereo not given) | < 50
Cc1cnc(C(=O)O)c[n+]1[O-] | < 50
CC1(c2cccnc2)OC(C(=O)O)=CC1=O (stereo not given) | < 50
CC1(c2ccncc2)OC(C(=O)O)=CC1=O (stereo not given) | < 50
CC1(c2ccco2)OC(C(=O)O)=CC1=O (stereo not given) | < 50
